# Source: ChEMBL document CHEMBL1147035, “Synthesis and in vitro evaluation of targeted tetracycline derivatives: effects on inhibition of matrix metalloproteinases” (Bioorg Med Chem, 2007)
# The source made the active and inactive calls. No cut-off for these calls is given here.
# Legend:
# [1] = target: 72 kDa type IV collagenase (Homo sapiens, UniProt P08253); test: Inhibition of human MMP2
# In short: (§1)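 Human pro-enzymes activated with 2 mM APMA at 37 °C (MMP-2 30 min; MMP-3, MMP-8 1 h), then preincubated 30 min at 37 °C with inhibitor diluted from 10^-3 to 10^-6 M. Substrates: Mca-RPKPYA-Nva-WMK(Dnp)-NH2 for MMP-3; Dnp-Pro-Cha-Gly-Cys(ME)-His-Ala-Lys(Nma)-NH2 for MMP-2 and MMP-8. Incubated 6 h at 37 °C; fluorescence read at ex 340/em 440 nm. Triplicates; IC50 from 3 central linear points.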
# Stromelysin-1 = Stromelysin-1 (Homo sapiens, UniProt P08254); test: Inhibition of human MMP3; in short: as §1
# Neutrophil collagenase = Neutrophil collagenase (Homo sapiens, UniProt P22894); test: Inhibition of human MMP8; in short: as §1
# Collagenase 3 = Collagenase 3 (Homo sapiens, UniProt P45452); test: Inhibition of human MMP13
# In short: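 Human pro-MMP-13 (2 µg/mL in developing buffer) activated with 2 mM APMA for 1 h at 37 °C, then stopped on ice. Enzyme preincubated 30 min at 37 °C with compound (serial 1/10 dilutions from DMSO stocks), then incubated 6 h at 37 °C with fluorogenic substrate Dnp-Pro-Cha-Gly-Cys(ME)-His-Ala-Lys(Nma)-NH2. Fluorescence read at ex 340/em 440 nm, in triplicate. IC50 from 3 points in the linear range of % control fluorescence.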
# [2] = (§2) Reduction of IL1-beta plus […]-induced proteoglycan degradation in rabbit articular cartilage at 200 uM relative to control; type: functional, Oryctolagus cuniculus; design: scale not given: the % may be the effect or the level left
# In short: (§3)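 Rabbit articular cartilage fragments were prelabelled with 35SO4 and washed. They were then cultured 24 h with 1 ng/mL rmIL-1β, with or without compound, and moved to 5×10^-4 M APMA for another 24 h. Fragments were digested with papain, and the % radioactivity released to the medium was counted. Means ± sem, n = 8/group; ANOVA with Dunnett's test.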
# SW1353 = test: Inhibition of IL-1-beta-induced MMP13 production in human SW1353 cells at 50 uM; type: functional, cell-based
# In short: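 SW-1353 human chondrosarcoma cells grown to confluence in Ham's F12 with 10% FBS, then serum-free medium with 0.1% BSA for 24 h. Cells pretreated 30 min with DMSO vehicle or compound (6×10^-6 to 5×10^-5 M), then stimulated with rmIL-1β 10 ng/mL for 24 h. Total secreted MMP-13 (pro plus mature) in medium measured by ELISA.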
# [3] = Inhibition of IL-1-beta-induced collagen degradation in rabbit articular cartilage at 100 uM in presence of plasmin relative to control; type: functional, Oryctolagus cuniculus; design: scale not given: the % may be the effect or the level left
# In short: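 Non-radiolabeled rabbit articular cartilage fragments cultured 48 h with or without 10 ng/mL IL-1β plus 0.1 U/mL EACA- and Lys-free plasmin, with or without compound. Media and tissue hydrolyzed in 6 M HCl at 110 °C for 12 h. Hydroxyproline measured colorimetrically; degradation = media OH-Pro/(media + tissue OH-Pro) ×100. Means ± sem, n = 8/group; ANOVA with Dunnett's test.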
# [4] = (§4) Inhibition of IL1-beta plus […]-induced proteoglycan degradation in rabbit articular cartilage at 100 uM relative to control; type: functional, Oryctolagus cuniculus; design: scale not given: the % may be the effect or the level left
# In short: (§5)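 Rabbit articular cartilage fragments prelabeled with 35SO4 and washed. Incubated 24 h with or without 1 ng/mL rmIL-1β, with or without compound. Fragments then moved to 5×10^-4 M APMA for 24 h and digested in papain. Radioactivity counted by liquid scintillation. Degradation = media cpm/(media + tissue cpm) ×100. Means ± sem, n = 8/group.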
# Oryctolagus cuniculus [5] = species on record: Oryctolagus cuniculus; test: as §4; type: functional; in short: as §5
# Oryctolagus cuniculus [6] = species on record: Oryctolagus cuniculus; test: as §2; type: functional; in short: as §3
# Sequence of Stromelysin-1 (P08254 whole entry): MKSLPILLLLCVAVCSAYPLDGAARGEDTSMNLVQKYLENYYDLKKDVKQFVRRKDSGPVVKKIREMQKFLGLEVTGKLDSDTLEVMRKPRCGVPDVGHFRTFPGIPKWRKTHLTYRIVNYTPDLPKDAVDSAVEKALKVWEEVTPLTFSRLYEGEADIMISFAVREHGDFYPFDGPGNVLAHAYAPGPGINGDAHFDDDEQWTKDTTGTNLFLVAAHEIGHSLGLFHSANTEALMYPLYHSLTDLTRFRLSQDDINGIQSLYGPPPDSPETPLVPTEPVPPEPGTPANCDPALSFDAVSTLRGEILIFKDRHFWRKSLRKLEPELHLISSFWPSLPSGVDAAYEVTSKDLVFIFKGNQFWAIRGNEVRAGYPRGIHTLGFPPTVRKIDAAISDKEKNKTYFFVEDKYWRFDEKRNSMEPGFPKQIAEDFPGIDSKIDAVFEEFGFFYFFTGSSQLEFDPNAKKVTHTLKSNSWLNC
# Sequence of Neutrophil collagenase (P22894 whole entry): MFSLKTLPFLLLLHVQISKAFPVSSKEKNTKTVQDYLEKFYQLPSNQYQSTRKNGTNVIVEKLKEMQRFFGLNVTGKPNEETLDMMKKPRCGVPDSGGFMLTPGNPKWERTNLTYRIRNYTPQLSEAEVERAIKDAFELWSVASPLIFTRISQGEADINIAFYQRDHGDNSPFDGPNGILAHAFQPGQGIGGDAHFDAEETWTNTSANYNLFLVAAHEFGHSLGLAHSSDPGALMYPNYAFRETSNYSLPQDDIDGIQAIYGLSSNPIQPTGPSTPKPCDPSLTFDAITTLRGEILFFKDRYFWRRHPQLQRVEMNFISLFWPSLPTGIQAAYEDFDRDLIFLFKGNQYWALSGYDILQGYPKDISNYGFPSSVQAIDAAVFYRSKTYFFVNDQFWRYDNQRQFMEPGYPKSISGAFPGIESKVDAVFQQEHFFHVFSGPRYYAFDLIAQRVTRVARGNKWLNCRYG
# Sequence of 72 kDa type IV collagenase (P08253 whole entry): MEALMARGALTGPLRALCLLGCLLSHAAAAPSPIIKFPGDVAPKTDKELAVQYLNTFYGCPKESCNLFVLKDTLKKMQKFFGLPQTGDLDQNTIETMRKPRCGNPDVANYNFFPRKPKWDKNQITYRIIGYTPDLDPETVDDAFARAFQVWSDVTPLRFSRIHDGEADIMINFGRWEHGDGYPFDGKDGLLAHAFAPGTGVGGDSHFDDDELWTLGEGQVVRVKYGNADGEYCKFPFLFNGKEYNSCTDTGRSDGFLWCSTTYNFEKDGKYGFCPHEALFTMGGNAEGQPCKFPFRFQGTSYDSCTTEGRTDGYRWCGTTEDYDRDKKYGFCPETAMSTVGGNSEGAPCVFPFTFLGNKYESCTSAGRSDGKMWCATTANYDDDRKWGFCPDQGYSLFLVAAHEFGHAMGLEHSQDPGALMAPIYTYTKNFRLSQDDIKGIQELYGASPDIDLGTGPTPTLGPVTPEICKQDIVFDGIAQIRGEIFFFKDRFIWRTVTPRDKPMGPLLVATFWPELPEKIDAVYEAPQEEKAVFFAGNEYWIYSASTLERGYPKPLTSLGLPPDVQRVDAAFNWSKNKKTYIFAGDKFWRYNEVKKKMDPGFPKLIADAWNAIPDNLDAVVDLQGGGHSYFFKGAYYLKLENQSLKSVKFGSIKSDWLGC
Compound,IC50 [1] [µM],IC50 (Stromelysin-1) [µM],IC50 (Neutrophil collagenase) [µM],IC50 (Collagenase 3) [µM],Activity [2] [%],Activity (SW1353),Activity [3] [%],Activity [4] [%],Activity (Oryctolagus cuniculus [5]),Activity (Oryctolagus cuniculus [6])
CN(C)[C@@H]1C(O)=C(C(N)=O)C(=O)[C@@]2(O)C(O)=C3C(=O)c4c(O)cccc4[C@@](C)(O)[C@H]3C[C@@H]12 [TETRACYCLINE],220,140,180,180,29,Active,–,–,–,–
"C[C@H]1c2cccc(O)c2C(=O)C2=C(O)[C@]3(O)C(=O)C(C(N)=O)=C(O)[C@@H](N(C)C)[C@@H]3C(O)[C@@H]21.O (single isomer, unassigned) [DOXYCYCLINE]",24,25,31,40,–,Active,89,8,–,–
C[C@H]1c2cccc(O)c2C(=O)C2=C(O)[C@]3(O)C(=O)C(C(N)=O)=C(O)[C@@H]([N+](C)(C)C)C3[C@H](O)C21.[I-] (stereo partly specified),7.7,81,11,4.9,–,inactive,66,–,inactive,–
C[C@@]1(O)c2cccc(O)c2C(=O)C2=C(O)[C@]3(O)C(=O)C(C(N)=O)=C(O)[C@@H]([N+](C)(C)C)C3CC21 (stereo partly specified),140,150,110,120,–,inactive,–,–,–,inactive
